Assay outcomes: PubChem BioAssay, several laboratories
FXN GAA850 act = frataxin GAA850 promoter activation. HEK293 lucGAA850 FXN promoter luciferase reporter, 24 h; percent of 10 µM SAHA response. activation, % at 6 µM. 360,000 tested, 0.56% active;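 active = activation above the average of all compounds screened plus 3 SD, cutoff fixed separately per campaign, cut at about 7.5% in these data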
CHOP inh = CHOP inhibition in unfolded protein response; inhibition, % at 10 µM; 220,000 tested, 3.8% active; CHO-K1 CHOP-promoter luciferase, tunicamycin-induced, 15-18 h; AID 2732;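 active = compounds that reduced the stress-induced luciferase reporter signal by more than about 70% of percent inhibition, limit read from the data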
UPR XBP1 act = activators of adaptive arm of unfolded protein response (XBP1); 330,000 tested, 0.33% active; activation, % at 20 µM; CHO-XBP1 luciferase reporter, IRE1-XBP1 UPR activation, luminescence; percent of tunicamycin response, DMSO as zero; AID 463104;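 active = versus positive control, 20 µM dose yields 30% or more activation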
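Test system: CHO-XBP1 luciferase reporter cells | Buffer or medium: Serum-containing F12 medium, 10% FBS | Schedule: 6 h compound exposure at 37 °C, 5% CO2 | Detection: Steady-Glo luciferase glow luminescence, 10 min after reagent addition | Read-out basis: Activation, % of tunicamycin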
CHOP UPR activ = apoptotic UPR (CHOP) activation; CHO-CHOP luciferase reporter, luminescence; percent of tunicamycin response over DMSO baseline; activation, % at 10 µM; 330,000 tested, 0.34% active; AID 449763;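 active = at 10 µM dose, activation of 40% or more, normalized to positive control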
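measured by = luciferase luminescence | assay system = CHO-CHOP cells, stable luciferase reporter of PERK-eIF2a-CHOP signalling | amount = 500 reporter cells seeded per well | timing = 6 h compound exposure at 37 °C after overnight seeding | controls = positive tunicamycin 10 µg/mL, negative DMSO alone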
Each line names hits and unclear results; the compound was inactive in the other large screens. This is one part of a sample in which hits are shown more often than they occur.

CC(C)(C)c1nn(-c2ccccc2)c2[nH]c(=O)c(CNCc3ccc4c(c3)OCO4)cc12	CHOP inh 94
CCCCn1c(=O)c2ccccc2c2ccccc2c1=O	CHOP inh 76
O=C(NCc1ccc(Cl)c(Cl)c1)c1cc(C2CCCCN2C(=O)c2ccccn2)on1 (centres undefined)	none (no result: CHOP inh, UPR XBP1 act, CHOP UPR activ)
Cc1ccc(/C=N/Nc2ccc(Cl)nn2)cc1	CHOP inh 78
CC(C)(C)c1cc(NC(=O)CCSc2nnc3ccccn23)cc(C(C)(C)C)c1	CHOP inh 88.4
COc1ccncc1-c1ccccc1C1=CC(=O)CC(C)(C)C1=O	none (no result: CHOP inh, UPR XBP1 act, CHOP UPR activ)
O=C(c1cccs1)N1N=C(c2ccccc2)CC1c1ccccc1O (centres undefined)	none
O=C1Nc2ccccc2OC1CC(=O)N1CCOCC1 (centres undefined)	none
Cc1cc(NC(=O)Nc2cccc(C(F)(F)F)c2)no1	CHOP inh 93
O=C(c1cc(NC(=O)C23CC4CC(CC(C4)C2)C3)cc(NC(=O)C23CC4CC(CC(C4)C2)C3)c1)N1CCCCC1	CHOP inh 71 (no result: FXN GAA850 act)
Nc1nc(SCc2ccc(Cl)cc2Cl)n[nH]1	none
O=C(/C=C/c1ccccc1)N1c2ccccc2Sc2ccc(C(F)(F)F)cc21	CHOP inh 70
C=C(C)COc1ccc(-c2nc(N)ncc2Oc2ccccc2OC)c(O)c1	CHOP inh 93
CC1=C(C(=O)OC(C)C)C(c2cccnc2)C2=C(CCCC2=O)N1 (centres undefined)	CHOP inh 91
Cc1cn([C@H]2C[C@H](O)[C@@H](CNC/C=C/c3ccccc3[N+](=O)[O-])O2)c(=O)[nH]c1=O	none (no result: CHOP inh, UPR XBP1 act, CHOP UPR activ)
CCn1c(=NC(=O)c2ccc(S(=O)(=O)N3CCOCC3)cc2)sc2cccc(OC)c21	CHOP inh 83
O=C(NCc1ccco1)c1ccc2sc([C@@H]3O[C@H](CO)[C@H](O)[C@H](O)[C@H]3O)nc2c1	none (no result: CHOP inh, UPR XBP1 act, CHOP UPR activ)
CC1(C)Cc2c(ccc3ccccc23)/C(=C/C#N)N1	CHOP inh 71.4
O=C(CC1SC(=O)N(Cc2ccccc2)C1=O)Nc1nccs1 (centres undefined)	CHOP inh 87
Cc1ccc(Cl)cc1N1CCN(C(=O)c2cc3c(=O)[nH]c4ccccc4c3n2C)CC1	CHOP inh 94
CN(C)c1ccc(-c2ccnc3c2CC(C)(C(=O)NCC2CC2)O3)cc1 (centres undefined)	none (no result: CHOP inh, UPR XBP1 act, CHOP UPR activ)
Cc1cccc(-c2cnc(C(O)c3ccc(F)c(C)c3)[nH]2)c1 (centres undefined)	none (no result: CHOP inh, UPR XBP1 act, CHOP UPR activ)
OC(CNCc1ccc(Cl)cc1)(c1ccccc1)c1ccc(F)cc1 (centres undefined)	CHOP inh 75
COc1cc(C(=O)N/N=C2\CCS(=O)(=O)c3ccc(F)cc32)cc(OC)c1OC	CHOP inh 73
CC(C)CC(=O)Nc1nnc(-c2ccco2)s1	CHOP inh 84
CCc1nc2ccc(C(=O)N(C)C(C)C)cn2c1N(CC)Cc1cccc(Br)c1	none (no result: CHOP inh, UPR XBP1 act, CHOP UPR activ)
Cc1c(Cl)c([N+](=O)[O-])nn1CCCC(=O)Nc1cccc(Cl)c1	none
CCCCC1CCC(C(=O)NCc2ccc3c(c2)OCO3)CC1 (centres undefined)	CHOP inh 83
CC1(C(=O)Nc2ccc3[nH]ncc3c2)CCN1C(=O)C1(c2ccccc2)CC1 (centres undefined)	none (no result: CHOP inh, UPR XBP1 act, CHOP UPR activ)
Nc1nc(Br)c2c(F)cccc2c1-c1ccc(F)cc1	CHOP inh 74
CN(C)C(=O)c1cnc(Cc2c[nH]c3ccccc23)c(I)c1	none (no result: CHOP inh, UPR XBP1 act, CHOP UPR activ)
CCCCCN1C=CC(=C2C(=O)c3ccccc3C2=O)C=C1	CHOP inh 98.0
Cc1cccc(OCC(O)Cn2c(-n3nc(C)cc3C)nc3c2c(=O)[nH]c(=O)n3C)c1 (centres undefined)	CHOP inh 73
COc1ccccc1-c1cc(SC)c(C#N)c(=O)o1	CHOP inh 94
CCCCCCCCNC(=O)/C(C#N)=C/c1ccccc1[N+](=O)[O-]	CHOP inh 94
Cc1ccc(Nc2nnc(SCC(=O)Nc3ncc(C(F)(F)F)cc3Cl)s2)cc1	CHOP inh 74
CNC(=O)C1CN(C(=O)c2nn(Cc3ccccc3)c(=O)c3ccccc23)c2ccccc2O1 (centres undefined)	none (no result: CHOP inh, UPR XBP1 act, CHOP UPR activ)
CCOc1ccccc1OCC(O)CNC (centres undefined)	CHOP inh 72
O=C(Nc1ccccc1F)c1csc(COCCO)n1	none (no result: CHOP inh, UPR XBP1 act, CHOP UPR activ)
Cc1cc(NC(=O)c2cc(-c3ccccc3)on2)n(-c2ccccc2)n1	CHOP inh 76.1
C=CCn1c(SCC(=O)Nc2sccc2C(N)=O)nc2sc(CC)cc2c1=O	none
Nc1nc(Br)c2c(F)cccc2c1-c1ccccc1	none
Cc1cccc(NC(=O)CSc2nnc(-c3cc(C)n(-c4ccccc4)c3C)o2)c1C	CHOP inh 91
CC1(C(=O)NCc2cccs2)CCN1C(=O)Cc1cccc2ccccc12 (centres undefined)	none (no result: CHOP inh, UPR XBP1 act, CHOP UPR activ)
O=C(c1cccs1)N1CCN(CCCc2ccccc2)CC1	CHOP inh 75.3
CCOC(=O)C1(N(CC)CC)Sc2cc(C)ccc2NC1=O (centres undefined)	none (no result: CHOP inh)
CCCNC(=O)CS(=O)Cc1nc(-c2cccc(OC)c2)oc1C (centres undefined)	none
NC(=O)Cc1nc(-c2ccc(Br)cc2)cs1	none
FC(F)(F)c1cccc(NC(=S)N2CCN(c3ccccc3)CC2)c1	CHOP inh 80
Fc1nc(F)c(F)c(NCCCNc2c(F)c(F)nc(F)c2F)c1F	CHOP inh 88
Cc1cc(C)n(-c2nc(N(C)C)nc(N3CCOCC3)n2)n1	none
O=C(CC1SC(=O)N(Cc2ccccc2Cl)C1=O)Nc1nccs1 (centres undefined)	none
CN(C)S(=O)(=O)c1ccc(Cl)c(C(=O)Nc2ccccc2[N+](=O)[O-])c1	none
Cc1ccc(N2CC(C(=O)Nc3nnc(SCC(=O)Nc4nc(C)cs4)s3)CC2=O)cc1 (centres undefined)	CHOP inh 71.0
CC(=O)OCCNc1cc(Sc2nc3ccccc3[nH]2)c2nonc2c1[N+](=O)[O-]	CHOP inh 107 (no result: UPR XBP1 act, CHOP UPR activ)
COc1cc(S(=O)(=O)N2CCC(c3nc4ccccc4s3)CC2)ccc1S(=O)(=O)NC1CCCC1	none
O=S(=O)(c1ccc(Cl)c(C(F)(F)F)c1)N1CCN(c2ccccn2)CC1	CHOP inh 71.5
CC(C)CC(COCc1cccc(Cl)c1)N1CCN(C(=O)c2ccc(C(F)(F)F)cc2)CCC1=O (centres undefined)	CHOP inh 77
CCN1/C(=C/c2ccc3ccccc3[n+]2CC)C=Cc2ccccc21	none (no result: CHOP inh)
O=C1N/C(=C/c2ccc(N3CCOCC3)o2)C(=O)N1c1cccc(Cl)c1	FXN GAA850 act 8.9
CCC(C)(C)c1ccc(OCCCC[n+]2ccc(C)cc2)c(C(C)(C)CC)c1	CHOP inh 76 (no result: FXN GAA850 act)
CS(=O)(=O)N(CC(=O)N1CCN(C(c2ccccc2)c2ccccc2)CC1)C1CCCCC1	CHOP inh 79
CCOC(=O)C1CCN(CC(=O)Nc2c(C(=O)OC)[nH]c3ccc(Cl)cc23)CC1	none (no result: CHOP inh)
O=C(NCc1ccccc1Cl)c1ccc2sc([C@@H]3O[C@H](CO)[C@H](O)[C@H](O)[C@H]3O)nc2c1	none (no result: CHOP inh, UPR XBP1 act, CHOP UPR activ)
CSc1ccc(C2c3[nH]c4ccccc4c3CCN2C(=O)c2cc(C)n(C)n2)cc1 (centres undefined)	none (no result: FXN GAA850 act)
